Assay results published in ChEMBL document CHEMBL5230171, “Expanding the structure-activity relationships of alkynyl diphenylurea scaffold as promising antibacterial agents” (RSC Med Chem, 2023).
In brackets after ≈: the same amount, converted by molar mass. Activity calls are given as the source filed them. The rule behind the calls is not given here.

How the values were obtained:
Staphylococcus aureus [1] = experiment: Antibacterial activity against methicillin resistant Staphylococcus aureus NRS384 USA300 assessed as inhibition of bacterial growth incubated for 18 to 20 hrs by CLSI protocol based broth microdilution method; assay type: functional; conditions: time 18-20 hrs, read-out: MIC
In short: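 Broth microdilution against staphylococcal clinical isolates. Each strain was prepared as a 0.5 McFarland suspension and diluted in cation-adjusted Mueller Hinton broth to ~5 × 10^5 CFU mL−1. Serial dilutions of test agents in DMSO stock were incubated with the bacteria, and the MIC was recorded.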

Staphylococcus aureus [2] = experiment: Antibacterial activity against methicillin resistant Staphylococcus aureus 385 assessed as inhibition of bacterial growth at 0.5 ug/ml incubated for 18 to 20 hrs by CLSI protocol based broth microdilution method; assay type: functional, organism-based; conditions: dose 0.5 µg/ml, time 18-20 hrs
Staphylococcus aureus [3] = experiment: Antibacterial activity against methicillin resistant Staphylococcus aureus 123 assessed as inhibition of bacterial growth at 0.5 ug/ml incubated for 18 to 20 hrs by CLSI protocol based broth microdilution method; assay type: functional, organism-based; conditions: dose 0.5 µg/ml, time 18-20 hrs
Staphylococcus aureus [4] = experiment: Antibacterial activity against methicillin resistant Staphylococcus aureus 386 assessed as inhibition of bacterial growth at 0.5 ug/ml incubated for 18 to 20 hrs by CLSI protocol based broth microdilution method; assay type: functional, organism-based; conditions: dose 0.5 µg/ml, time 18-20 hrs
Staphylococcus aureus [5] = experiment: Antibacterial activity against vancomycin resistant Staphylococcus aureus 9 assessed as inhibition of bacterial growth at 0.5 ug/ml incubated for 18 to 20 hrs by CLSI protocol based broth microdilution method; assay type: functional, organism-based; conditions: dose 0.5 µg/ml, time 18-20 hrs
Staphylococcus aureus [6] = experiment: Antibacterial activity against vancomycin resistant Staphylococcus aureus 12 assessed as inhibition of bacterial growth at 0.5 ug/ml incubated for 18 to 20 hrs by CLSI protocol based broth microdilution method; assay type: functional, organism-based; conditions: dose 0.5 µg/ml, time 18-20 hrs
Staphylococcus aureus [7] = experiment: Antibacterial activity against vancomycin resistant Staphylococcus aureus 10 assessed as inhibition of bacterial growth at 0.5 ug/ml incubated for 18 to 20 hrs by CLSI protocol based broth microdilution method; assay type: functional, organism-based; conditions: dose 0.5 µg/ml, time 18-20 hrs
Staphylococcus aureus [8] = experiment: Antibacterial activity against methicillin resistant Staphylococcus aureus 119 assessed as inhibition of bacterial growth at 0.5 ug/ml incubated for 18 to 20 hrs by CLSI protocol based broth microdilution method; assay type: functional, organism-based; conditions: dose 0.5 µg/ml, time 18-20 hrs
Vero = experiment: Cytotoxicity against African green monkey Vero cells assessed as reduction in cell viability at 64 ug/ml incubated for 24 hrs by MTS assay; assay type: toxicity, cell-based; conditions: chlorocebus sabaeus, dose 64 µg/ml
In short: (§1)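 Vero or HaCaT cells were exposed to 32, 64 and 128 μg mL−1 compound in triplicate for 24 h at 37 °C, 5% CO2, with a DMSO control. MTS was then added for 4 h and OD490 read. Analysis used two-way ANOVA with Dunnett's post hoc test (p < 0.05).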

Staphylococcus aureus [9] = experiment: Antibacterial activity against methicillin sensitive Staphylococcus aureus 107 assessed as inhibition of bacterial growth at 0.5 ug/ml incubated for 18 to 20 hrs by CLSI protocol based broth microdilution method; assay type: functional, organism-based; conditions: dose 0.5 µg/ml, time 18-20 hrs
In short: (§2)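 Staphylococcal and E. coli strains were diluted from a 0.5 McFarland suspension in cation-adjusted Mueller Hinton broth to ~5 × 10^5 CFU mL−1. They were incubated with serial dilutions of test agent in broth microdilution, and the MIC was recorded.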

Staphylococcus aureus [10] = experiment: Antibacterial activity against methicillin resistant Staphylococcus aureus 384 assessed as inhibition of bacterial growth at 0.5 ug/ml incubated for 18 to 20 hrs by CLSI protocol based broth microdilution method; assay type: functional, organism-based; conditions: dose 0.5 µg/ml, time 18-20 hrs
Staphylococcus aureus [11] = experiment: Antibacterial activity against methicillin sensitive Staphylococcus aureus 6538 assessed as inhibition of bacterial growth at 0.5 ug/ml incubated for 18 to 20 hrs by CLSI protocol based broth microdilution method; assay type: functional, organism-based; conditions: dose 0.5 µg/ml, time 18-20 hrs; in short: as §2
[12] = Cytotoxicity against human HaCaT cells assessed as tolerance by measuring cell viability at 64 ug/ml incubated for 24 hrs by MTS assay relative to control; assay type: toxicity, cell-based; conditions: at 64 µg/mL, read-out: Activity; in short: as §1
Staphylococcus aureus [13] = experiment: Post antibiotic effect against methicillin resistant Staphylococcus aureus NRS384 USA300 assessed as time required for 1 log10 increase in CFU at 5 times of MIC incubated for 2 hrs followed by replacement with drug free medium and measured after 18-24 hrs; assay type: functional
In short: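 MRSA USA300 at ~10^6 CFU mL−1 was exposed for 2 h to 5× MIC of test agent, with vancomycin or DMSO as controls. Drug was removed by 1:1000 dilution in fresh TSB. Cultures were incubated at 37 °C with 180 rpm shaking and sampled hourly for 8 h, with viable counts on MSA read after 18–24 h. PAE = T − C, where T and C are the times for a 1 log10 rise in the test and control cultures.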

Compound | MIC (Staphylococcus aureus [1]) [µg/mL] | Activity (Staphylococcus aureus [2]) | Activity (Staphylococcus aureus [3]) | Activity (Staphylococcus aureus [4]) | Activity (Staphylococcus aureus [5]) | Activity (Staphylococcus aureus [6]) | Activity (Staphylococcus aureus [7]) | Activity (Staphylococcus aureus [8]) | Activity (Vero) | Activity (Staphylococcus aureus [9]) | Activity (Staphylococcus aureus [10]) | Activity (Staphylococcus aureus [11]) | viability at 24 h, 64 ug/ml [12] [%] | Time (Staphylococcus aureus [13]) [h]
C/C(=N\NC(=N)N)c1ccc(NC(=O)Nc2ccc(C#CC3CCCCC3)cc2)cc1 | 4000 (≈ 9600 µM) | – | – | – | – | – | – | – | – | – | – | – | – | –
CCCCCC#Cc1ccc(NC(=O)Nc2ccc(/C(C)=N/NC(=N)N)cc2)cc1 | 0.5 (≈ 1.24 µM) | Active | Active | Active | Active | Active | Active | Active | Non-Toxic | Active | Active | Active | 100 | –
CCCC#Cc1ccc(NC(=O)Nc2ccc(/C(C)=N/NC(=N)N)cc2)cc1 | 0.5 (≈ 1.33 µM) | – | – | – | – | – | – | – | – | – | – | – | – | –
C/C(=N\NC(=N)N)c1ccc(NC(=O)Nc2ccc(C#CC(C)(C)C)cc2)cc1 | 0.5 (≈ 1.28 µM) | Active | Active | Active | Active | Active | Active | Active | – | Active | Active | Active | – | –
CN[C@H](CC(C)C)C(=O)N[C@H]1C(=O)N[C@@H](CC(N)=O)C(=O)N[C@H]2C(=O)N[C@H]3C(=O)N[C@H](C(=O)N[C@H](C(=O)O)c4cc(O)cc(O)c4-c4cc3ccc4O)[C@H](O)c3ccc(c(Cl)c3)Oc3cc2cc(c3O[C@@H]2O[C@H](CO)[C@@H](O)[C@H](O)[C@H]2O[C@H]2C[C@](C)(N)[C@H](O)[C@H](C)O2)Oc2ccc(cc2Cl)[C@H]1O [VANCOMYCIN] | – | Active | Active | Active | Active | Active | Active | Active | – | Active | Active | Active | – | 4
